From PubChem
In the library only some 1.7% were active in any assay of this set; here they are far more common.
CXCR6 inh – CXCR6 receptor inhibitors, primary screen, cell-based, beta-arrestin, luminescence, CHO-K1 PathHunter, 1536-well; 360,000 compounds, 0.36% hits; inhibition, % at 20 µM; in the data active means inhibition above about 34%, passing the limit was not always enough;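 further: antagonist mode with CXCL16 agonist at 10 nM final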
APJ antag – antagonists of human apelin receptor APJ, primary screen, CHO-K1 cells, beta-arrestin complementation, luminescence; 330,000 compounds, 0.32% hits; P35414; inhibition, % at 20 µM;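 active means inhibition above about 40% at 20 µM, limit read from the data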;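 further: cells challenged with 10 nM apelin-13 agonist together with compound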
CCR6 antagonist – CCR6 receptor antagonists, primary screen, cell-based, CHO-K1, luminescence, beta-arrestin, uHTS; C-C chemokine receptor type 6 (Homo sapiens), P51684; CHO-K1 CCR6 PathHunter beta-arrestin, CCL20-stimulated; inhibition, % at 20 µM; 340,000 compounds, 0.49% hits; AID 493098, 2011;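 active means compounds whose inhibition of the agonist-driven luminescence signal at 20 µM reaches about 50%, limit read from the data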;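 further: cells stimulated with CCL20 at 14 nM final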
Beta2AR agonist – beta2AR agonists driving receptor internalization, primary screen, cell-based, FAP fluorogen, flow cytometry; Beta-2 adrenergic receptor (Homo sapiens), P07550; Am2.2-beta2AR cells; response, % (test concentration not listed); 340,000 compounds, 0.43% hits; AID 504454, 2011;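 active means response above a set limit, near 3 SD of response in nonfluorescent compounds, cut at about 42% in these data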
Target sequence (P07550 whole entry, looked up): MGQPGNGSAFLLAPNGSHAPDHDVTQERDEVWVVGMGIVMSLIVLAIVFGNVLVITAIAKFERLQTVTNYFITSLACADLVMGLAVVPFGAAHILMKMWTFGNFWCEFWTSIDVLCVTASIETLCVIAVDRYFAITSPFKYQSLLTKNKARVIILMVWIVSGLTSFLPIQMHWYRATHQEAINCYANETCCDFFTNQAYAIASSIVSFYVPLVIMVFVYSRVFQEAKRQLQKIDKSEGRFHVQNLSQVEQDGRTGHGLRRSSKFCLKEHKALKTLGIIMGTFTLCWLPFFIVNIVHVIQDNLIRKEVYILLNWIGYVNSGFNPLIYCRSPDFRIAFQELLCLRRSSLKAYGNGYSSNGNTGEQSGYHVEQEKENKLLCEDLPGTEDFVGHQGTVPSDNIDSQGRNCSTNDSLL
APJ agonist – agonists of human apelin receptor APJ, primary screen, CHO-K1 cells, PathHunter beta-arrestin, luminescence; P35414; 0% DMSO wells, 100% apelin; activation, % at 20 µM; 330,000 compounds, 0.11% hits; AID 2520, 2010;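 active means activation more than six SD over the plate average, tested at 20 µM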
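Assay system: CHO-K1 APJ beta-arrestin complementation cell line / Compound: single test compound dose, 20 µM final, 1% DMSO / Times: overnight seeding, 90 min compound at 25 °C, 1 h detection / Technique: beta-gal luminescence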
PfG6PD inh – PfG6PD enzyme inhibitors, primary screen, biochemical, fluorescence intensity, uHTS; 350,000 compounds, 0.78% hits; glucose-6-phosphate dehydrogenase-6-phosphogluconolactonase (Plasmodium falciparum 3D7); PfGluPho enzyme, NADPH resazurin-diaphorase fluorescence; inhibition, % at 20 µM;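 active means inhibition reaching at least a set limit at 20 µM in the primary screen, cut at about 59% in these data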
APJ antag confirm – APJ antagonists blocking beta-arrestin recruitment, confirmation, cell-based, luminescence, single concentration, uHTS hits | shares compounds with APJ antag | antagonist mode | inhibition, % at 20 µM | 950 compounds, 66% hits | AID 2766, 2010; in the data active means inhibition above about 50%
B2AR ag CP1 – beta2AR agonists via receptor internalization, confirmation, cell-based, FAP fluorogen, flow cytometry, single point, cherry pick 1. 1,100 compounds, 25% hits. percent response (surface receptor), % at 10 µM. Am2.2-beta2AR cells, FAP surface receptor; stronger effect = lower value. AID 540358, 2011. shares compounds with Beta2AR agonist;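 active means surface receptor percent response at or below 58%, roughly 3 SD from nonfluorescent compounds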
FAP fluor counter – flagged in Am2.2 fluorescence counterscreen for beta-2AR agonists; shares compounds with Beta2AR agonist; Am2.2 cells, FAP fluorogen flow cytometry; stronger effect = lower value; calls only at 10 µM; 1,100 tested, under 10 active; AID 588765;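 active means percent response below a set limit in fluorescence channel 1 and below 50% in channel 8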
PfGluPho conf – PfG6PD inhibitors, hit retest, confirmation, biochemical, fluorescence intensity, single concentration | shares compounds with PfG6PD inh | recombinant PfGluPho, NADPH-diaphorase-resazurin fluorescence | inhibition, % at 20 µM | 2,400 compounds, 34% hits | AID 504753, 2011;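 active means inhibition of at least 50% at 20 µM in any single replicate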
CXCR6 antag conf – CXCR6 receptor antagonists, confirmation, cell-based, single concentration, beta-arrestin, luminescence; shares compounds with CXCR6 inh; CHO-K1 CXCR6 PathHunter beta-arrestin; inhibition, % at 20 µM; 700 compounds, 65% hits;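 active means mean inhibition over four retests above 40%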;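 further: receptor stimulated with 10 nM CXCL16 agonist; beta-galactosidase fragment complementation upon beta-arrestin recruitment to receptor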
Hits are given with their value; n = inactive; x = no result given.

SMILES	CXCR6 inh	APJ antag	CCR6 antagonist	Beta2AR agonist	APJ agonist	PfG6PD inh	APJ antag confirm	B2AR ag CP1	FAP fluor counter	CXCR6 antag conf	others
COC(=O)c1ccc(C)c(-n2c(=O)n(Cc3ccccc3)c(=O)c3[nH]cnc32)c1	66.5	60.6	64.1	n	n	n	122.2	x	x	48.7
CCN(CC)c1nc(SCCOC(=O)Nc2ccccc2)nc(N(CC)CC)n1	n	n	n	43.9	n	n	x	n	n	x
CN1CCc2c(sc3nc(SCC(=O)N4CCCCC4)n(-c4ccccc4)c(=O)c23)C1	n	n	n	60.8	n	n	x	x	n	x
O=[N+]([O-])c1c(Nc2ccc(O)cc2)cc(Cl)c2nonc12	107	96	107	81	n	60	126	x	x	109	PfGluPho conf=n
Cc1cccc(CSc2cccc3cccnc23)c1	65.7	56.3	72.1	n	n	n	84.0	x	x	74.3
O=C(C[n+]1ccc2ccccc2c1)c1cccc2ccccc12	n	n	n	n	n	n	x	x	x	x
CC1=C/C(=N\NC(=S)NCc2ccccc2)CC1	n	n	n	n	n	n	x	n	n	x
CCCCOC(=O)C1=C(C)NC(=O)NC1c1ccccc1 (stereo unspecified)	n	n	n	n	n	n	x	x	x	x
O=C(N[C@H](Cc1ccc(Cl)cc1)C(=O)O)OCC1c2ccccc2-c2ccccc21	n	n	n	n	n	n	x	x	x	x
O=C(Nc1nnc(SCc2ccc(F)cc2)s1)c1ccccn1	43.5	77.9	69.6	n	n	n	n	x	x	49.6
Cc1ccc(S(=O)(=O)c2ccc([N+](=O)[O-])o2)cc1	97	x	103	86	x	n	x	16	n	x
O=C(OCc1cnc(Cl)s1)c1ccccc1Cl	n	n	n	n	n	n	x	x	x	x
O=C(Nc1cccc(-c2nc3ncccc3o2)c1)c1sc2cc(Cl)ccc2c1Cl	n	n	n	42.4	n	n	x	12.3	n	x
CN(C)Cc1ccc(-c2nc3cccc4c3n2CCNC4=O)cc1	n	n	n	n	n	n	x	x	x	x
CCc1ccc(CN(C)C(=O)c2cc(COc3cncc(Cl)c3)on2)cc1	n	x	x	x	x	n	x	n	n	x
Cc1ccc(OCc2cc(C(=O)N(C)Cc3cnn(-c4ccccc4C)c3)no2)cn1	n	n	n	100	n	n	x	19	n	x
C/C(=N\NC(=O)c1ccc(F)cc1)c1ccccn1	72	60	80	n	n	n	87	x	x	86
CCOc1ccc(NC(=S)NC(=O)c2cncc(Br)c2)cc1	n	n	n	n	n	n	x	x	x	x
CCCC(=O)OCCNc1cc(Sc2nc3ccccc3[nH]2)c2nonc2c1[N+](=O)[O-]	94	87	118	n	n	65	126	x	x	103	PfGluPho conf=n
C=CCn1c(=O)c2c(nc3n2CC(C)CN3c2cccc(OC)c2)n(C)c1=O (stereo unspecified)	49.3	48.2	58.8	n	n	n	77.1	x	x	51.0
